Active and inactive are the calls of the source. The calls are words filed in the database; no cut-off is given here.
What was measured:
[1] = target: T1, ENPP1 (ectonucleotide pyrophosphatase/phosphodiesterase family member 1) (Homo sapiens, UniProt P22413); assay: Stability in presence of ENPP1 ( unknown origin) assessed as half life by HPLC analysis; settings: ENPP1 (isolated enzyme, unknown origin)
T1 sequence (P22413 whole entry): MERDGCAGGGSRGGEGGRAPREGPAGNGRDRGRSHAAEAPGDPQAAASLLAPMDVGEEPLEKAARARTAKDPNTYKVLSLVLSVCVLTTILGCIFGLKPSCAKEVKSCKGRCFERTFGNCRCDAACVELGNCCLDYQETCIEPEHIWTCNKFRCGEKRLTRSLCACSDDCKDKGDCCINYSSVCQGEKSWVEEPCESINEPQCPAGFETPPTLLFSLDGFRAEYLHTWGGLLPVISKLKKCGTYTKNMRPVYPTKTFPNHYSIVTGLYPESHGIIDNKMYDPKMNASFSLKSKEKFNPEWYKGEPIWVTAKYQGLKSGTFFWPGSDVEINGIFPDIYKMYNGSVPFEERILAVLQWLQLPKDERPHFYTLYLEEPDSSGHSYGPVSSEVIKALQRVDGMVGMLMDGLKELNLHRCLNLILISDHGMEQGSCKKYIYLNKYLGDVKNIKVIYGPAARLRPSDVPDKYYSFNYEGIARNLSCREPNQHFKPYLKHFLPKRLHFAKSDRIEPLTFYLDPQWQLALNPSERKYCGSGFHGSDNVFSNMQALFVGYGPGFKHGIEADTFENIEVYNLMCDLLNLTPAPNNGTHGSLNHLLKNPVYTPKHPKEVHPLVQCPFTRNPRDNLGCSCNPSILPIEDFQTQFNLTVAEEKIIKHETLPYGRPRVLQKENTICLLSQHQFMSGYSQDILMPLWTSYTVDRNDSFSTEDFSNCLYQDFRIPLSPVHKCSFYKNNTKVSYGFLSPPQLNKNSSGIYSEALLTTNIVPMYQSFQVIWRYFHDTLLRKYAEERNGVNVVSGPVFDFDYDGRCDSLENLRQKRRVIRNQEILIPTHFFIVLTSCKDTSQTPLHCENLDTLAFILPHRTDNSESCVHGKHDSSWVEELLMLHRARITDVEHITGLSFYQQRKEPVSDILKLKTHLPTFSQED

RAW [2] = assay: Induction of type I IFN production in mouse RAW-Lucia ISG-KO-STING cells at 0.08 to 60 ug/ml incubated for 48 hrs by luciferase reporter gene assay; format: functional, cell-based; settings: dose 0.08-60 µg/ml
[3] = Stability in presence of snake venom phosphodiesterase assessed as parent compound remaining level at 7 ug incubated for 2 hrs by HPLC analysis; format: ADME; settings: in vitro, at 7 µg
In short: (§1)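 7 µg of each CDN incubated at 37 °C in a water bath with 21 µL of enzyme solution (160 µg snake venom phosphodiesterase in PBS with 0.6 mM MgCl2), with water as the no-enzyme control. Aliquots were taken at time points from 0 to 2 h, heated at 100 °C for 2 min, frozen, then injected onto a C18 UHPLC column with UV detection to follow the parent compound.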

Nuclease P1 [4] = target: T2, Nuclease P1 (Penicillium citrinum, UniProt P24289); assay: Stability in presence of nuclease P1 assessed as parent compound remaining level at 7 ug incubated for 2 hrs by HPLC analysis; format: ADME; settings: at 7 µg; for Stabilty: in vitro, 2 h
T2 sequence (P24289 whole entry): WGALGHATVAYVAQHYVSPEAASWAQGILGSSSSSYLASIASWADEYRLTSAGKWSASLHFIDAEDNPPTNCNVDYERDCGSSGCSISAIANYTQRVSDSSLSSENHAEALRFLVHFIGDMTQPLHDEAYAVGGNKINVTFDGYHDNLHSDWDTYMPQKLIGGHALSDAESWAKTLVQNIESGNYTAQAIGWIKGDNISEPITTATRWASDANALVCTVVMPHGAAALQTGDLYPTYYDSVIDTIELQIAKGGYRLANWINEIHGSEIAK
In short: (§2)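 7 µg CDN incubated at 37 °C with 2.5 mU NP1 in 30 mM acetate buffer, 2 mM ZnCl2, pH 5.3 (water control). Aliquots taken from 0 to 2 h, heated 100 °C for 2 min, frozen, then analysed by reverse-phase UPLC with UV detection.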

RAW [5] = assay: Induction of type I IFN production in mouse RAW-Lucia ISG-KO-STING cells at 0.08 to 100 ug/ml incubated for 48 hrs by luciferase reporter gene assay; format: functional, cell-based; settings: dose 0.08-100 µg/ml
[6] = target: T3, Stimulator of interferon genes protein (Homo sapiens, UniProt Q86WV6); assay: Activation of STING in human blood assessed as induction of type I IFNs incubated for 18 to 20 hrs by QUANTI-Blue assay; format: tissue-based
T3 sequence (Q86WV6 whole entry): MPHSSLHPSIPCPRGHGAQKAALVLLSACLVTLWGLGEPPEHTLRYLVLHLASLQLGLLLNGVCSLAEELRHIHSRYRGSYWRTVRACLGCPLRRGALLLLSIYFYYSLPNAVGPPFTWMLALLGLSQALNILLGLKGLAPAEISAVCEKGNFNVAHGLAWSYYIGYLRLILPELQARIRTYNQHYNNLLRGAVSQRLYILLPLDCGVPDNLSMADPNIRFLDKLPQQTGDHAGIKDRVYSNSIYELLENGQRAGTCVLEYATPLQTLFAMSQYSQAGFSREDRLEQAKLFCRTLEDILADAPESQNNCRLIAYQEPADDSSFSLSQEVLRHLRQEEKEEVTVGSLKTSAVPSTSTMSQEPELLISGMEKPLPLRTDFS

[7] = target: T4, Stimulator of interferon genes protein (Mus musculus, UniProt Q3TBT3); assay: Activation of STING in mouse RAW-Lucia ISG cells assessed as induction of type I IFNs stimulation by measuring induction of IRF pathway incubated for 48 hrs by luciferase reporter gene assay; format: cell-based
T4 sequence (Q3TBT3 whole entry): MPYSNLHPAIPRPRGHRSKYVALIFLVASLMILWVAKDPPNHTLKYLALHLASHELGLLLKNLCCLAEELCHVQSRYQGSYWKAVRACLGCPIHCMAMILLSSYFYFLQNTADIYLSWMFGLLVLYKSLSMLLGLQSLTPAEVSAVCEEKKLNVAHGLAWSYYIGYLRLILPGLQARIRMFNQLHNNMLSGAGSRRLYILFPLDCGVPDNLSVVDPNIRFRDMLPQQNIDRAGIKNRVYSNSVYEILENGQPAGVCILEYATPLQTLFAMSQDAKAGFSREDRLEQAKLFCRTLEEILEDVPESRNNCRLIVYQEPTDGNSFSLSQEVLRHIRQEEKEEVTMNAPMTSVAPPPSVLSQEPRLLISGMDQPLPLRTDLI
In short: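 Cells (~100,000/well) stimulated 48 h at 37 °C, 5% CO2, with saline vehicle or compound in saline at seven concentrations. Luciferase reporter read with Quanti-Luc. EC50 from log(agonist) dose-response fit; mean ± SD of three independent experiments.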

[8] = target: T3, Stimulator of interferon genes protein; assay: Activation of STING in human blood assessed as increase in IL-1 production at 10 ug/ml incubated for 18 to 20 hrs by QUANTI-Blue assay; format: tissue-based; settings: filed as activator, time 18-20 hrs
In short: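 Whole blood from healthy donors, diluted 1:2 in RPMI with sodium pyruvate, incubated 18–20 h at 37 °C with CDN in saline. Supernatants assayed on HEK-Blue IL-1R reporter cells (~50,000/well, ~20 h, 37 °C), SEAP read with QUANTI-Blue. Fold induction over unstimulated; mean of fifteen donors over three experiments.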

[9] = target: T5, Stimulator of interferon genes protein (Mus musculus) (UniProt Q3TBT3); assay: Activation of STING in mouse RAW-Lucia ISG cells assessed as induction of type I IFNs stimulation by measuring induction of IRF pathway incubated for 48 hrs by luciferase reporter gene assay relative to 2',3'-cGAMP; format: cell-based; settings: filed as activator
T5 sequence (whole entry): T4 sequence (Q3TBT3 whole entry)
In short: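 RAW-Lucia ISG cells (~100,000/well), 48 h at 37 °C, 5% CO2, compound in saline at seven concentrations, Quanti-Luc luciferase read-out. Emax taken as fitted top plateau, normalized to the 2',3'-cGAMP response in each assay; mean percentage ± SD of three independent experiments.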

Nuclease P1 [10] = target: T2, Nuclease P1; assay: Stability in presence of nuclease P1 assessed as half life at 7 ug incubated for 2 hrs by HPLC analysis; format: ADME; settings: nuclease P1 (isolated enzyme), dose 7 µg; in short: as §2
[11] = system: snake venom phosphodiesterase; assay: (§3) Stability in presence of snake venom phosphodiesterase assessed as parent compound degradation at 7 ug incubated for 2 hrs by HPLC analysis; format: ADME; settings: snake venom phosphodiesterase, read-out: Drug degradation; in short: as §1
[12] = as §3; format: ADME; settings: in vivo, 2 h; in short: as §1
[13] = Stability in presence of snake venom phosphodiesterase assessed as parent compound remaining level at 7 ug incubated for >2 hrs by HPLC analysis; format: ADME; settings: at 7 µg

## Nc1nc2c(ncn2[C@@H]2O[C@@H]3COP(=O)(O)O[C@H]4[C@@H](O)[C@H](n5cnc6c(N)ncnc65)O[C@@H]4COP(=O)(O)O[C@@H]2[C@@H]3O)c(=O)[nH]1
[1]
  half-life: 60 min
RAW [2]
  Activity: inactive
[3]
  Stabilty: Stable
Nuclease P1 [4]; nuclease P1 (isolated enzyme), time 2 hrs, read-out: Stabilty
  remaining at 2 h, 7 ug: 83%

## Cc1ccc2c(=O)c3cccc(CC(=O)O)c3oc2c1C
RAW [5]
  Activity: inactive

## Nc1ncnc2c1ncn2[C@@H]1O[C@@H]2COP(=O)(O)O[C@H]3[C@@H](F)[C@H](n4cnc5c(O)ncnc54)O[C@@H]3COP(=O)(O)O[C@H]2[C@H]1F
[6]
  EC50: 0.7 µM
[7]
  EC50: 5.1 µM
RAW [2]
  Activity: inactive
[8]
  Activity: Active
[3]
  Stabilty: Stable
Nuclease P1 [4]
  Stabilty: Stable
[9]
  Emax: 90%

## Nc1ncnc2c1ncn2[C@@H]1O[C@@H]2COP(=O)(O)O[C@@H]3[C@H](O)[C@@H](COP(=O)(O)O[C@H]2[C@H]1O)O[C@H]3n1cnc2c(=O)[nH]cnc21
Nuclease P1 [10]
  half-life at 7 ug: 7.1 min
[7]
  EC50: 6.1 µM
RAW [2]
  Activity: inactive
[9]
  Emax: 85%

## Nc1ncnc2c1ncn2[C@@H]1O[C@@H]2COP(=O)(O)O[C@@H]3[C@H](O)[C@@H](COP(=O)(O)O[C@@H]1[C@@H]2O)O[C@H]3n1cnc2c(O)ncnc21
RAW [2]
  Activity: inactive
[9]
  Emax: 95%

## Nc1nc2c(ncn2[C@@H]2O[C@@H]3COP(=O)(O)O[C@H]4[C@@H](O)[C@H](n5cnc6c(N)ncnc65)O[C@@H]4COP(=O)(O)O[C@@H]2C3)c(=O)[nH]1
[1]
  half-life: 60 min

## Nc1ncnc2c1ncn2[C@H]1C[C@@H]2OP(=O)(O)OC[C@H]3O[C@@H](n4cnc5c(O)ncnc54)C[C@@H]3OP(=O)(O)OC[C@H]2O1
Nuclease P1 [10]
  half-life at 7 ug: 5.7 min
[6]
  EC50: 9.9 µM
[7]
  EC50: 11.6 µM
RAW [2]
  Activity: inactive
[11]
  metabolised at 2 h, 7 ug: < 40%
[3]
  Stabilty: Stable
[9]
  Emax: 91%

## Nc1ncnc2c1ncn2[C@@H]1O[C@@H]2COP(=O)(O)O[C@H]3[C@@H](O)[C@H](n4cnc5c(O)ncnc54)O[C@@H]3COP(=O)(O)O[C@@H]1[C@@H]2O
RAW [2]
  Activity: inactive
[9]
  Emax: 85%

## Nc1ncnc2c1ncn2[C@@H]1O[C@@H]2COP(=O)(O)O[C@H]3C[C@H](n4cnc5c(O)ncnc54)O[C@@H]3COP(=O)(O)O[C@H]2[C@H]1F
[6]
  EC50: 3.6 µM
[7]
  EC50: 9.1 µM
RAW [2]
  Activity: inactive
[9]
  Emax: 99%

## Nc1ncnc2c1ncn2[C@@H]1O[C@@H]2COP(=O)(O)O[C@H]3[C@@H](O)[C@H](n4cnc5c(O)ncnc54)O[C@@H]3COP(=O)(O)O[C@H]2[C@H]1O
Nuclease P1 [10]
  half-life at 7 ug: 23.1 min
RAW [2]
  Activity: inactive
[12]
  Stabilty: Unstable
[9]
  Emax: 107%

## Nc1ncnc2c1ncn2[C@H]1C[C@@H]2OP(=O)(O)OC[C@H]3O[C@@H](n4cnc5c(O)ncnc54)[C@H](F)[C@@H]3OP(=O)(O)OC[C@H]2O1
[6]
  EC50: 2.8 µM
[7]
  EC50: 5 µM
RAW [2]
  Activity: inactive
[3]
  Stabilty: Stable
[9]
  Emax: 93%

## Nc1ncnc2c1ncn2[C@@H]1O[C@@H]2COP(=O)(S)O[C@H]3[C@@H](O)[C@H](n4cnc5c(O)ncnc54)O[C@@H]3COP(=O)(S)O[C@H]2[C@H]1O (stereo partly specified)
[6]
  EC50: 10.6 µM
[7]
  EC50: 4 µM
RAW [2]
  Activity: inactive
[3]
  Stabilty: Stable
Nuclease P1 [4]
  Stabilty: Stable
[9]
  Emax: 115%

## Nc1ncnc2c1ncn2[C@H]1C[C@@H]2OP(=O)(S)OC[C@H]3O[C@@H](n4cnc5c(O)ncnc54)[C@H](F)[C@@H]3OP(=O)(S)OC[C@H]2O1 (stereo partly specified)
[6]
  EC50: 4.7 µM
[7]
  EC50: 2.2 µM
[13]
  Stabilty: Stable
RAW [2]
  Activity: inactive
[3]
  Stabilty: Stable
[9]
  Emax: 83%

## Nc1ncnc2c1ncn2[C@@H]1O[C@@H]2COP(=O)(S)O[C@H]3[C@@H](F)[C@H](n4cnc5c(O)ncnc54)O[C@@H]3COP(=O)(S)O[C@H]2[C@H]1F (stereo partly specified)
[6]
  EC50: 0.4 µM
[7]
  EC50: 0.6 µM
[13]
  Stabilty: Stable
RAW [2]
  Activity: inactive
[8]
  Activity: Active
[3]
  Stabilty: Stable
Nuclease P1 [4]
  Stabilty: Stable
[9]
  Emax: 104%
